# Assay results: ChEMBL document CHEMBL1122190, “Mammary tumor inhibiting effect of 3,3'-diacetoxy-alpha, beta-dialkylstilbenes and of related stilbene oxides” (1982)
# Key:
# [1] = molecular target: T1, Estrogen receptor (Mus musculus) (UniProt O08537+P19785); experiment: Percent inhibition of estrone-stimulated uterine growth in immature mouse at 25 ug dose; type: functional
# In short: (§1)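 Dorfman uterine weight test in immature female NMRI mice, ten per group, 20 days old and 10-12 g at start. Compounds were given in olive oil sc once daily for 3 days. Mice were killed 24 h after the last injection, and uteri were removed, dried at 100 °C for 24 h and weighed.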
# [2] = molecular target: T1, Estrogen receptor (Mus musculus); experiment: Percent inhibition of estrone-stimulated uterine growth in immature mouse at 2.5 ug dose; type: functional; in short: as §1
# Rattus norvegicus [3] = experiment: Effect on DMBA-induced hormone-dependent mammary carcinoma tumor growth in rats at 2.0 mg/kg/day; type: functional
# In short: (§2)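 Female Sprague-Dawley rats received a single 20 mg DMBA dose by gastric intubation at 50 days of age. About 4 weeks later, rats bearing at least one tumor >140 mm² were grouped in tens. Compounds in olive oil were given sc 6 times a week for 28 days. Tumor area (length × width) was measured twice weekly.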
# Rattus norvegicus [4] = experiment: Effect on DMBA-induced hormone-dependent mammary carcinoma tumor growth in rats at 2.0 mg/kg/day (number of tumors at test beginning)
# Rattus norvegicus [5] = experiment: Effect on DMBA-induced hormone-dependent mammary carcinoma tumor number in rats at 2.0 mg/kg/day; type: functional; in short: as §2
# Rattus norvegicus [6] = experiment: Percent unchanged DMBA-induced hormone-dependent mammary carcinoma in rats at 1.0 mg/kg/day; type: functional; in short: as §2
# Rattus norvegicus [7] = experiment: Percent unchanged DMBA-induced hormone-dependent mammary carcinoma in rats at 4.0 mg/kg/day; type: functional; in short: as §2
# [8] = molecular target: T1, Estrogen receptor (Mus musculus); experiment: Percent inhibition of estrone-stimulated uterine growth in immature mouse at 50 ug dose; type: functional; in short: as §1
# [9] = test system: Estrogen receptor (Bos taurus); experiment: In vitro relative binding affinity for Estrogen receptor compared to [3H]estradiol
# Rattus norvegicus [10] = experiment: Effect on DMBA-induced hormone-dependent mammary carcinoma tumor growth in rats at 4.0 mg/kg/day (initial tumor number); type: functional; in short: as §2
# [11] = molecular target: T1, Estrogen receptor (Mus musculus); experiment: Antiuterotrophic activity in mice at 5 ug dose; type: functional; in short: as §1
# Rattus norvegicus [12] = experiment: Percent progression of DMBA-induced hormone-dependent mammary carcinoma in rats at 2.0 mg/kg/day; type: functional; in short: as §2
# Rattus norvegicus [13] = experiment: Percent unchanged DMBA-induced hormone-dependent mammary carcinoma in rats at 2.0 mg/kg/day; type: functional; in short: as §2
# Rattus norvegicus [14] = experiment: Percent remission of DMBA-induced hormone-dependent mammary carcinoma in rats at 2.0 mg/kg/day; type: functional; in short: as §2
# Rattus norvegicus [15] = experiment: Effect on DMBA-induced hormone-dependent mammary carcinoma tumor number in rats at 1.0 mg/kg/day; type: functional; in short: as §2
# Rattus norvegicus [16] = experiment: Percent partial remission of DMBA-induced hormone-dependent mammary carcinoma in rats at 2.0 mg/kg/day; type: functional; in short: as §2
# Rattus norvegicus [17] = experiment: Percent progression of DMBA-induced hormone-dependent mammary carcinoma in rats at 4.0 mg/kg/day; type: functional; in short: as §2
# Mus musculus [18] = experiment: Effect on estrogen and progesterone receptors positive hormone-dependent postmenopausal human mammary carcinoma tumor growth in nude mice at 2.0 mg/kg/day; type: functional
# In short: (§3)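 Nude mice carried serially transplanted hormone-dependent human mammary carcinoma. Compounds in olive oil were given sc 6 times a week for 4-5 weeks. Two tumor diameters were measured weekly, and size at treatment start was set as 1. Tumor size was averaged after 5 weeks of therapy.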
# Rattus norvegicus [19] = experiment: Percent partial remission of DMBA-induced hormone-dependent mammary carcinoma in rats at 1.0 mg/kg/day; type: functional; in short: as §2
# Rattus norvegicus [20] = experiment: Effect on DMBA-induced hormone-dependent mammary carcinoma tumor growth in rats at 1.0 mg/kg/day (initial tumor number); type: functional; in short: as §2
# Rattus norvegicus [21] = experiment: Effect on DMBA-induced hormone-dependent mammary carcinoma tumor growth in rats at 1.0 mg/kg/day; type: functional; in short: as §2
# Rattus norvegicus [22] = experiment: Percent progression of DMBA-induced hormone-dependent mammary carcinoma in rats at 1.0 mg/kg/day; type: functional; in short: as §2
# Rattus norvegicus [23] = experiment: Percent remission of DMBA-induced hormone-dependent mammary carcinoma in rats at 4.0 mg/kg/day; type: functional; in short: as §2
# Mus musculus [24] = experiment: Effect on estrogen and progesterone receptors positive hormone-dependent postmenopausal human mammary carcinoma tumor growth in nude mice at 1.0 mg/kg/day dose; type: functional; in short: as §3
# Rattus norvegicus [25] = experiment: Effect on DMBA-induced hormone-dependent mammary carcinoma tumor number in rats at 4.0 mg/kg/day; type: functional; in short: as §2
# Rattus norvegicus [26] = experiment: Effect on DMBA-induced hormone-dependent mammary carcinoma tumor growth in rats at 4.0 mg/kg/day; type: functional; in short: as §2
# Rattus norvegicus [27] = experiment: Percent remission of DMBA-induced hormone-dependent mammary carcinoma in rats at 1.0 mg/kg/day; type: functional; in short: as §2
# [28] = molecular target: T1, Estrogen receptor (Mus musculus); experiment: Antiuterotrophic activity in mice at 2.5 ug dose; type: functional; in short: as §1
# [29] = molecular target: T1, Estrogen receptor (Mus musculus); experiment: Percent inhibition of estrone-stimulated uterine growth in immature mouse at 5 ug dose; type: functional; in short: as §1
# [30] = molecular target: T1, Estrogen receptor (Mus musculus); experiment: Antiuterotrophic activity in mice at 25 ug dose; type: functional; in short: as §1
# [31] = molecular target: T1, Estrogen receptor (Mus musculus); experiment: Antiuterotrophic activity in mice at 50 ug dose; type: functional; in short: as §1
# Rattus norvegicus [32] = experiment: Percent partial remission of DMBA-induced hormone-dependent mammary carcinoma in rats at 4.0 mg/kg/day; type: functional; in short: as §2
# Mus musculus [33] = experiment: Effect on estrogen and progesterone receptors positive hormone-dependent postmenopausal human mammary carcinoma tumor growth in nude mice at 2.8 mg/kg/day; type: functional; in short: as §3
# [34] = molecular target: T1, Estrogen receptor (Mus musculus); experiment: Uterotrophic activity in mice at 10 ug dose; type: functional, tissue-based; settings: Uterus; in short: as §1
# [35] = molecular target: T1, Estrogen receptor (Mus musculus); experiment: Uterotrophic activity in mice at 100 ug dose; type: functional, tissue-based; settings: Uterus; in short: as §1
# [36] = molecular target: T1, Estrogen receptor (Mus musculus); experiment: Percent inhibition of estrone-stimulated uterine growth in immature mouse at 100 ug dose; type: functional; in short: as §1
# [37] = molecular target: T1, Estrogen receptor (Mus musculus); experiment: Antiuterotrophic activity in mice at 100 ug dose; type: functional; in short: as §1
# [38] = molecular target: T1, Estrogen receptor (Mus musculus); experiment: Uterotrophic activity in mice at 1000 ug dose; type: functional, tissue-based; settings: Uterus
# In short: (§4)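 Dorfman uterine weight test in immature female NMRI mice (20 days old at start, 10-12 g; ten per group). Compound given sc daily in olive oil for 3 days. Animals killed 24 h after last injection; uteri removed, dried at 100 °C for 24 h and weighed.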
# Mus musculus [39] = experiment: Effect on estrogen and progesterone receptors positive hormone-dependent postmenopausal human mammary carcinoma tumor growth in nude mice at 3.0 mg/kg/day; type: functional; in short: as §3
# Mus musculus [40] = experiment: Effect on estrogen and progesterone receptors positive hormone-dependent postmenopausal human mammary carcinoma tumor growth in nude mice at 2.6 mg/kg/day; type: functional; in short: as §3
# [41] = molecular target: T1, Estrogen receptor (Mus musculus); experiment: Uterotrophic activity in mice at 1 ug dose; type: functional, tissue-based; settings: Uterus; in short: as §1
# [42] = molecular target: T1, Estrogen receptor (Mus musculus); experiment: Uterotrophic activity in mice at 500 ug dose; type: functional, tissue-based; settings: Uterus; in short: as §4
# [43] = molecular target: T1, Estrogen receptor (Mus musculus); experiment: Uterotrophic activity in mice at 50 ug dose; type: functional, tissue-based; settings: Uterus; in short: as §4
# [44] = molecular target: T1, Estrogen receptor (Mus musculus); experiment: Uterotrophic activity in mice at 5 ug dose; type: functional, tissue-based; settings: Uterus; in short: as §4
# [45] = molecular target: T1, Estrogen receptor (Mus musculus); experiment: Uterotrophic activity in mice at 8 ug dose; type: functional, tissue-based; settings: Uterus; in short: as §4
# Rattus norvegicus [46] = experiment: Effect on DMBA-induced hormone-dependent mammary carcinoma tumor number in rats at 0.5 mg/kg/day; type: functional; in short: as §2
# Rattus norvegicus [47] = experiment: Percent progression of DMBA-induced hormone-dependent mammary carcinoma in rats at 0.5 mg/kg/day (Percent of tumors with progression); type: functional; in short: as §2
# Rattus norvegicus [48] = experiment: Percent remission of DMBA-induced hormone-dependent mammary carcinoma in rats at 0.5 mg/kg/day; type: functional; in short: as §2
# [49] = molecular target: T1, Estrogen receptor (Mus musculus); experiment: Uterotrophic activity in mice at 80 ug dose; type: functional, tissue-based; settings: Uterus; in short: as §4
# Rattus norvegicus [50] = experiment: Percent partial remission of DMBA-induced hormone-dependent mammary carcinoma in rats at 0.5 mg/kg/day; type: functional; in short: as §2
# Rattus norvegicus [51] = experiment: Effect on DMBA-induced hormone-dependent mammary carcinoma tumor growth in rats at 0.5 mg/kg/day (initial tumor number); type: functional; in short: as §2
# [52] = molecular target: T1, Estrogen receptor (Mus musculus); experiment: Uterotrophic activity in mice at 800 ug dose; type: functional, tissue-based; settings: Uterus; in short: as §4
# Rattus norvegicus [53] = experiment: Percent unchanged DMBA-induced hormone-dependent mammary carcinoma in rats at 0.5 mg/kg/day; type: functional; in short: as §2
# Rattus norvegicus [54] = experiment: Effect on DMBA-induced hormone-dependent mammary carcinoma tumor growth in rats at 0.5 mg/kg/day; type: functional; in short: as §2
# T1 sequence (O08537 whole entry, looked up): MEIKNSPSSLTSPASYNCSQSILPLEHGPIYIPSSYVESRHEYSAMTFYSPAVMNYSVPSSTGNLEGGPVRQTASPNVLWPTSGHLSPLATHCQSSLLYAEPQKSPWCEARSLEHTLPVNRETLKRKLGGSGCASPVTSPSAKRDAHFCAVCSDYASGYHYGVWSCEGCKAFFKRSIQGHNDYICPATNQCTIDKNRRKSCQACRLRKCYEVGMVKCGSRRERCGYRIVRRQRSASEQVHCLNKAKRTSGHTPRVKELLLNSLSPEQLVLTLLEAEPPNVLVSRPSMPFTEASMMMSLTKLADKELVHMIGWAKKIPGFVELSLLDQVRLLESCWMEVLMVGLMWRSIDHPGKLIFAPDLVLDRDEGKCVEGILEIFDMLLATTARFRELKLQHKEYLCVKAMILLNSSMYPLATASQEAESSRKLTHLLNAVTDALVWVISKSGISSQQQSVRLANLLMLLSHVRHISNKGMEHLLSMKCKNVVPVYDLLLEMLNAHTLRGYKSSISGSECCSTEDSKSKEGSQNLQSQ
# T1 sequence (P19785 whole entry, looked up): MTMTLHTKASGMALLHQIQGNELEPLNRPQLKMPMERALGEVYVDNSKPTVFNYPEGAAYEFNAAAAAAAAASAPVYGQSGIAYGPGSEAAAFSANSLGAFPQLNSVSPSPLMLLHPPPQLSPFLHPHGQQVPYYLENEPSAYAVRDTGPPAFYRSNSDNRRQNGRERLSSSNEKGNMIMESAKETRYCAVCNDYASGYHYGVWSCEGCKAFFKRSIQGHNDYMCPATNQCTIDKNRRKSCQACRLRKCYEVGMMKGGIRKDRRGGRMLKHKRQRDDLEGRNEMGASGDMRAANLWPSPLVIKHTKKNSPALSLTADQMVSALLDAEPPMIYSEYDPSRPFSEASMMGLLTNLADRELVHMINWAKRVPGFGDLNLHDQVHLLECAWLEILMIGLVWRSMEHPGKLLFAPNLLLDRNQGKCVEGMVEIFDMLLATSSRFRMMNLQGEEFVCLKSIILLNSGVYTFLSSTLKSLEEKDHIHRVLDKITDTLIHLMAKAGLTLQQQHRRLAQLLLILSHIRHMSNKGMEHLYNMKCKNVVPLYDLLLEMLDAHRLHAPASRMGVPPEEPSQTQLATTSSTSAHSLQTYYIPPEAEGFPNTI
Compound,inhibition [1] [%],Tumors (Rattus norvegicus [6]) [%],Tumors (Rattus norvegicus [7]) [%],inhibition [8] [%],RBA [9] [%],No. of tumors (Rattus norvegicus [10]),Effect [11],No. of tumors (Rattus norvegicus [15]),Tumors (Rattus norvegicus [17]) [%],Tumor size (Mus musculus [18]),Tumors (Rattus norvegicus [19]) [%],No. of tumors (Rattus norvegicus [20]),Tumors (Rattus norvegicus [22]) [%],Tumors (Rattus norvegicus [23]) [%],Tumor size (Mus musculus [24]),inhibition [29] [%],Effect [31],Effect [35],inhibition [36] [%],Effect [37],also measured
CC/C(=C(/CC)c1cccc(O)c1)c1cccc(O)c1,42.8,38,32,45.1,3.2,37,28.1,34,19,1.76,23,32,24,27,2.78,48,29.1,,,,inhibition [2]: 18.7%; Change (Rattus norvegicus [3]): 2%; Number of tumors at test beginning (Rattus norvegicus [4]): 32; No. of tumors (Rattus norvegicus [5]): 21; Tumors (Rattus norvegicus [12]): 17%; Tumors (Rattus norvegicus [13]): 32%; Tumors (Rattus norvegicus [14]): 25%; Tumors (Rattus norvegicus [16]): 26%; Tumors (Rattus norvegicus [21]): 40%; No. of tumors (Rattus norvegicus [25]): 17; Change (Rattus norvegicus [26]): -26%; Tumors (Rattus norvegicus [27]): 15%; Effect [28]: 38.3; Effect [30]: 29.9; Tumors (Rattus norvegicus [32]): 22%
CCC/C(=C(/CCC)c1cccc(OC(C)=O)c1)c1cccc(OC(C)=O)c1,,,,,1.3,,,,,,,,,,,,,,,,Tumor size (Mus musculus [33]): 2.32
CCCCC1(c2cccc(OC(C)=O)c2)OC1(CCCC)c1cccc(OC(C)=O)c1 (stereo not drawn),,,,2.2,0.8,,32.4,,,,,,,,,38.8,42,34.3,0.4,42.4,Effect [34]: 19.8; Effect [38]: 35.5; Tumor size (Mus musculus [39]): 3.37
CCC1(c2cccc(OC(C)=O)c2)OC1(CC)c1cccc(OC(C)=O)c1 (stereo not drawn),,,,22.6,4.2,,33.2,,,,,,,,,33.5,36.4,36.2,0,43.7,Effect [34]: 30.3; Tumor size (Mus musculus [40]): 2.38; Effect [41]: 22.2; Effect [42]: 38.6; Effect [43]: 33.4
CCCC1(c2cccc(OC(C)=O)c2)OC1(CCC)c1cccc(OC(C)=O)c1 (stereo not drawn),7.8,,,,1.7,,34.1,,,,,,,,,15.6,,31.1,0,39.4,Tumor size (Mus musculus [33]): 1.85; Effect [44]: 21.8; Effect [30]: 36.3; Effect [42]: 33.3; Effect [43]: 22.1
CCC1(c2cccc(O)c2)OC1(CC)c1cccc(O)c1 (stereo not drawn),,0,12,34.3,5.4,29,27.6,10,15,1.85,13,31,10,61,2.9,52.5,33,,2.7,42.2,Effect [45]: 29.4; No. of tumors (Rattus norvegicus [46]): 18; Tumors (Rattus norvegicus [47]): 13%; Tumors (Rattus norvegicus [48]): 69%; Change (Rattus norvegicus [21]): -52%; Effect [49]: 33; Tumors (Rattus norvegicus [50]): 13%; No. of tumors (Rattus norvegicus [51]): 27; No. of tumors (Rattus norvegicus [25]): 4; Effect [52]: 43.6; Change (Rattus norvegicus [26]): -16%; Tumors (Rattus norvegicus [27]): 76%; Tumors (Rattus norvegicus [53]): 5%; Change (Rattus norvegicus [54]): 18%; Tumors (Rattus norvegicus [32]): 12%
